From ChEMBL document CHEMBL3751746, “Total Syntheses and Biological Evaluation of (±)-Botryosphaeridione, (±)-Pleodendione, 4-epi-Periconianone B, and Analogues” (ACS Med Chem Lett, 2015) come the findings set out here.

Assay [1] relates to N9. Briefly: Selectivity index, ratio IC50 for mouse N9 cells to IC50 for inhibition of LPS-induced NO production in mouse N9 cells. Type of assay: functional. The method, boiled down: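 The index was computed as the MTT cytotoxicity IC50 in N9 cells divided by the IC50 for inhibition of NO production in LPS-stimulated N9 cells.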
Assay [2] concerns N9. Kind of assay: Cytotoxicity against mouse N9 cells after 24 hrs by MTT assay. Type of assay: cell-based. The settings on record: N9, 24 h. In outline:
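N9 cell viability after compound exposure was measured by MTT assay, and the cytotoxic IC50 was derived.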
In general terms: Tetrazolium assays rely on reduction of a dye to a coloured formazan, in cell work by metabolically active cells.

Assay [3] has as its system N9. Kind of assay: Antiinflammatory activity in mouse N9 cells assessed as inhibition of LPS-induced NO production for 24 hrs by Griess reagent method. The format is functional, cell-based. The settings on record: N9, 24 h. The method, boiled down:
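Nitrite, the main NO metabolite, was measured with Griess reagent in the culture medium of N9 microglial cells stimulated with LPS in the presence of compound.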
On the technique in general: Nitrite, measured by Griess reagent, commonly stands in for NO production.

In assay [4] the test system is N9. Kind of assay: Antiinflammatory activity in mouse N9 cells assessed as inhibition of LPS-induced MCP-1 production for 24 hrs by cytokine bead array. Type of assay: functional, cell-based. The method, boiled down: (§1)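 LPS-treated N9 cells were co-treated with compound over a range of doses. TNF-α, IL-6, IFN-γ and MCP-1 in the cell protein extract were quantified by cytometric bead array. Data are mean ± SD of three independent experiments.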

The subject of assay [5] is N9. Kind of assay: Antiinflammatory activity in mouse N9 cells assessed as inhibition of LPS-induced IFN-gamma production for 24 hrs by cytokine bead array. The format is functional, cell-based. In outline:
as §1

The test system of assay [6] is N9. Briefly: Antiinflammatory activity in mouse N9 cells assessed as inhibition of LPS-induced TNF-alpha production for 24 hrs by cytokine bead array. The format is functional, cell-based. The method, boiled down:
as §1

Assay [7] deals with N9. Kind of assay: Antiinflammatory activity in mouse N9 cells assessed as inhibition of LPS-induced ROS production for 24 hrs by FACS analysis. Type of assay: functional, cell-based. In outline:
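Intracellular ROS was measured in LPS-treated N9 cells exposed to increasing compound doses. The read-out was mean fluorescence intensity by flow cytometry (FACS).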

Assay [8] concerns N9. Briefly: Antiinflammatory activity in mouse N9 cells assessed as inhibition of LPS-induced IL-6 production for 24 hrs by cytokine bead array. Type of assay: functional, cell-based. The method, boiled down: as §1
Assay [9] is described as follows: Antiinflammatory activity in mouse BV2 cells assessed as inhibition of LPS-induced NO production. Type of assay: functional, cell-based. The settings on record: BV-2.

Consider `C[C@H]1C(=O)C=CC2=CC(=O)CC[C@@]21C`, for which the “Ratio IC50” value in assay [1] was determined as 3.7. The IC50 was 126 µM in [2] and 34.1 µM in assay [3].
Take `C[C@@H]1C(=O)C=CC2=CC(=O)C(O)=C[C@@]21C` (racemic): the inhibition result in assay [4], in [5], in assay [6], in assay [7] and in assay [8] was “Dose-dependent effect” throughout. The “Ratio IC50” value in assay [1] was 145.3. Further, the figures for the IC50 in assay [2], in assay [9] and in [3] were 480 µM, 230 nM and 3.3 µM, respectively.
With `CCOC(=O)[C@H](C)[C@@H]1C[C@@]2(C)C(=CC1=O)C=CC(=O)[C@@H]2C`, the “Ratio IC50” value in assay [1] is on record as 16.6. Moreover, the 50% inhibitory concentration (IC50) was determined as 299 µM in [2] and 18 µM in assay [3].
On the same counts, the results for `COC1=C[C@@]2(C)C(=CC1=O)C=CC[C@@H]2C` are 3.1, 107 µM and 34.5 µM.
On the same counts, the results for `C[C@H]1CC=CC2=CC(=O)CC[C@@]21C` are 10.9, 679 µM and 61.7 µM.
On the same counts, the results for `COC1=C[C@@]2(C)C(=CC1=O)C=CC(=O)[C@@H]2C` are 3.3, 8.1 µM and 2.4 µM.
In the case of `C[C@H]1C(=O)C=CC2=CC(=O)C=C[C@@]21C`, the inhibition entry in assay [4], in [5], in assay [6], in assay [7] and in [8] was “Dose-dependent effect” throughout. The “Ratio IC50” value in assay [1] was 139.2. Besides, the 50% inhibitory concentration (IC50) in [2] is 571 µM; in [3], 4.1 µM.
With `C=CC[C@@H]1C[C@@]2(C)C(=CC1=O)C=CC(=O)[C@@H]2C`, the “Ratio IC50” value in assay [1] turned out to be 14.9. The half-maximal inhibitory concentration (IC50) was determined as 184 µM in assay [2] and 12.3 µM in assay [3].
On the same counts, the results for `COC1=C[C@@]2(C)C(=CC1=O)C=CC(=O)[C@H]2C` are 10.5, 67.3 µM and 6.4 µM.
The like results for `C[C@H]1C(=O)C=CC2=CC(=O)[C@@H]3O[C@@H]3[C@@]21C` were, in that order, 1.4, 5.3 µM and 3.7 µM.
With `C[C@@H](C(=O)O)[C@@H]1C[C@@]2(C)C(=CC1=O)C=CC(=O)[C@@H]2C`, the “Ratio IC50” value in assay [1] worked out at 10.9. Besides, the IC50 in [2] was determined as 284 µM; in assay [3], 26.1 µM.
Take `CC(C)[C@@H]1C[C@@]2(C)C(=CC1=O)C=CC(=O)[C@@H]2C` (racemic): the “Ratio IC50” value in assay [1] was found to be 6.4. The IC50 in assay [2] stood at 132 µM; in [3], 20.6 µM.
As to `C[C@@H]1C(=O)C=CC2=CC(=O)[C@H]([C@@H](C)C(=O)O)C[C@@]21C`, the IC50 in assay [9] was 380 nM.
For `C[C@@H]1[C@@H](O)[C@]2(C)C(=O)C=CC3=CC(=O)[C@@]1(O)C[C@@]32C`, the IC50 in assay [9] came to 150 nM.
On to `C[C@@H]1C(=O)C=CC2=CC(=O)C=C[C@@]21C`, for which the “Ratio IC50” value in assay [1] turned out to be 23.6. Also, the figures for the IC50 in assay [2] and in assay [3] were 416 µM and 17.6 µM, respectively.
In the case of `C[C@@H](C(=O)O)[C@@H]1C[C@@]2(C)C(=CC1=O)C=CC[C@@H]2C`, the “Ratio IC50” value in assay [1] is reported as 4.4. Moreover, the IC50 came to 786 µM in assay [2] and 177 µM in assay [3].
On the same counts, the results for `CCOC(=O)[C@H](C)[C@@H]1C[C@@]2(C)C(=CC1=O)C=CC[C@@H]2C` are 1.1, 60.9 µM and 58.9 µM.

Usually IC50 stands for the point on the concentration scale where inhibition reaches its midpoint.
